Source: ChEMBL document CHEMBL5724801, “EUbOPEN Chemogenomics Library - Multiplex” (2024)
Values joined by “and” are separate entries in the source; they are usually repeats but may differ in a detail not shown here. Equal entries are not always repeated.

Test system: Fibroblast
Experiment: Multiplex assay against human fibroblast
Assay type: toxicity, cell-based
How it was run: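 Live cells were stained at seeding with Hoechst33342, BioTracker Green Microtubule Cytoskeleton Dye, MitoTracker Red and Annexin V Alexa Fluor 680. Following compound addition, they were imaged on a CQ1 microscope at 37°C and 5% CO2 and gated by CellPathfinder machine learning into Hoechst high-intensity objects or normal cells, with normal cells split into healthy, pyknosed or fragmented nuclei and pyknosed cells into mitotic or apoptotic. Tubulin, mitochondrial-mass and membrane-permeability phenotypes are per cents of healthy-nucleus cells.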

[1] = 12 h, 1 µM, compound concentration 1 uM
[2] = 12 h, 10 µM, compound concentration 10 uM
[3] = 24 h, 1 µM, compound concentration 1 uM
[4] = 24 h, 10 µM, compound concentration 10 uM
[5] = 48 h, 1 µM, compound concentration 1 uM
[6] = 48 h, 10 µM, compound concentration 10 uM

CSc1ccccc1N1CCN(CCCCCC(=O)NC2CCCc3ccccc32)CC1.Cl (centres undefined) was tested, and the “Population Apoptotic (%)” value [1] was 37% and 50%, the “Population Fragmented Nuclei (%)” value [1] was 26% and 32% and the “Population Healthy Nuclei (%)” value [1] was 49% and 41%. For the same compound, the “Population Hoechst High Intensity Objects (%)” value [1] was 6% and 2%, the “Population Membrane Permeable-Phenotype (%)” value [1] was 1% and 9% and the “Population Mitochondria Different-Phenotype (%)” value [1] was 15% and 7%. The “Population Mitotic Cells (%)” value [1] was 62% and 50%, the “Population Normal (%)” value [1] was 93% and 97% and the “Population Pyknosed Nuclei (%)” value [1] was 24% and 25%. For the same compound, the “Population Tubulin-Different-Phenotype (%)” value [1] was 65% and 74%, the “Total Cell Count” value [1] was 126 and 135 and the “Population Apoptotic (%)” value [2] was 58% and 66%. For the same compound, the “Population Fragmented Nuclei (%)” value [2] was 25% and 34%, the “Population Healthy Nuclei (%)” value [2] was 57% and 50% and the “Population Hoechst High Intensity Objects (%)” value [2] was 5%. The “Population Membrane Permeable-Phenotype (%)” value [2] was 0%, the “Population Mitochondria Different-Phenotype (%)” value [2] was 78% and 36% and the “Population Mitotic Cells (%)” value [2] was 41% and 33%. The “Population Normal (%)” value [2] was 94%, the “Population Pyknosed Nuclei (%)” value [2] was 17% and 14% and the “Population Tubulin-Different-Phenotype (%)” value [2] was 95% and 92%. The “Total Cell Count” value [2] was 220 and 242, the “Population Apoptotic (%)” value [3] was 52% and 37% and the “Population Fragmented Nuclei (%)” value [3] was 29% and 33%. For the same compound, the “Population Healthy Nuclei (%)” value [3] was 52% and 43%, the “Population Hoechst High Intensity Objects (%)” value [3] was 6% and 3% and the “Population Membrane Permeable-Phenotype (%)” value [3] was 0% and 3%. The “Population Mitochondria Different-Phenotype (%)” value [3] was 21% and 11%, the “Population Mitotic Cells (%)” value [3] was 47% and 62% and the “Population Normal (%)” value [3] was 93% and 96%. For the same compound, the “Population Pyknosed Nuclei (%)” value [3] was 18% and 23%, the “Population Tubulin-Different-Phenotype (%)” value [3] was 40% and 64% and the “Total Cell Count” value [3] was 133 and 130. The “Population Apoptotic (%)” value [4] was 90% and 66%, the “Population Fragmented Nuclei (%)” value [4] was 22% and 33% and the “Population Healthy Nuclei (%)” value [4] was 66% and 56%. For the same compound, the “Population Hoechst High Intensity Objects (%)” value [4] was 7% and 3%, the “Population Membrane Permeable-Phenotype (%)” value [4] was 0% and the “Population Mitochondria Different-Phenotype (%)” value [4] was 81% and 51%. For the same compound, the “Population Normal (%)” value [4] was 92% and 96%, the “Population Pyknosed Nuclei (%)” value [4] was 11% and 9% and the “Population Tubulin-Different-Phenotype (%)” value [4] was 98% and 90%. The “Total Cell Count” value [4] was 211 and 258, the “Population Apoptotic (%)” value [5] was 61% and 44% and the “Population Fragmented Nuclei (%)” value [5] was 26% and 33%. The “Population Healthy Nuclei (%)” value [5] was 56% and 45%, the “Population Hoechst High Intensity Objects (%)” value [5] was 6% and 1% and the “Population Membrane Permeable-Phenotype (%)” value [5] was 2% and 0%. For the same compound, the “Population Mitochondria Different-Phenotype (%)” value [5] was 17% and 12%, the “Population Mitotic Cells (%)” value [5] was 38% and 56% and the “Population Normal (%)” value [5] was 93% and 98%. For the same compound, the “Population Pyknosed Nuclei (%)” value [5] was 17% and 20%, the “Population Tubulin-Different-Phenotype (%)” value [5] was 69% and 64% and the “Total Cell Count” value [5] was 132 and 124. For the same compound, the “Population Apoptotic (%)” value [6] was 91% and 68%, the “Population Fragmented Nuclei (%)” value [6] was 25% and 38% and the “Population Healthy Nuclei (%)” value [6] was 61% and 53%. For the same compound, the “Population Hoechst High Intensity Objects (%)” value [6] was 8% and 4%, the “Population Membrane Permeable-Phenotype (%)” value [6] was 0% and 2% and the “Population Mitochondria Different-Phenotype (%)” value [6] was 82% and 33%. The “Population Normal (%)” value [6] was 91% and 95%, the “Population Pyknosed Nuclei (%)” value [6] was 12% and 8% and the “Population Tubulin-Different-Phenotype (%)” value [6] was 97% and 83%. For the same compound, the “Total Cell Count” value [6] was 195 and 281.
